# Screening data: PubChem, The Scripps Research Institute Molecular Screening Center
# Most compounds without a hit are left out; they make up all but 2.5% or so of the library.
# TDP2 absorb = human TDP2 enzyme inhibitors, primary screen, biochemical, epi absorbance, recombinant enzyme; Tyrosyl-DNA phosphodiesterase 2 (Homo sapiens), O95551; T5PNP hydrolysis, p-nitrophenol absorbance 415 nm; inhibition, % at 12.8 µM; actives 0.34% (n = 370,000); AID 720702, 2013;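 active means inhibition above the mean of all tested compounds plus 3 SD, set per campaign, cut at about 25% in these data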;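 further: 0% = DMSO with enzyme and 100% = buffer with substrate but no TDP2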
#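 System: recombinant human TDP2 / Amount: 120 nM TDP2 per well / Also added: 5 mM T5PNP chromogenic substrate / Doses: 12.8 µM single point, 1% DMSO / Incubation: 2 h at 37 °C / Detection: p-Nitrophenol epi absorbance / Evaluation: % inhibition relative to enzyme-containing and enzyme-free wells / Repeats: singlicate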
# PRMT1 FP inh = PRMT1 methyltransferase inhibitors, primary screen, biochemical, fluorescence polarization | Protein arginine N-methyltransferase 1 (Homo sapiens), Q99873 | inhibition, % at 2.79 µM | actives 1.3% (n = 370,000) | recombinant PRMT1, activity-based probe fluorescence polarization | AID 652257, 2013;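 active means inhibition above about 21% made by adding two undisclosed values, limit read from the data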
# Target sequence (Q99873 whole entry, looked up): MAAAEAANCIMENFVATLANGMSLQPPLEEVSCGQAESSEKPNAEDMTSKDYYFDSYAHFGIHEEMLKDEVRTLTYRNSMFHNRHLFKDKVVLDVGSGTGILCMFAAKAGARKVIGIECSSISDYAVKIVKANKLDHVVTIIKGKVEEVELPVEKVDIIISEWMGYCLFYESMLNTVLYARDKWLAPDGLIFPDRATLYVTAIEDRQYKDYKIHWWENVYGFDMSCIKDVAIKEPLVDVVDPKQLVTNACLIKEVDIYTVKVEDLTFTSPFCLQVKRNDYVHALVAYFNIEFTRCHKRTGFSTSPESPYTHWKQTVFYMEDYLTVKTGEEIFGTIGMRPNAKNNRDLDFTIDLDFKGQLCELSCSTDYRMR
# PAD4 FP inh = human PAD4 inhibitors, primary screen, biochemical, fluorescence polarization, 1536-well format; Protein-arginine deiminase type-4 (Homo sapiens), Q9UM07; recombinant PAD4, RCA probe fluorescence polarization; inhibition, % at 6.36 µM; actives 0.41% (n = 330,000); AID 485272, 2010;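 active means percent inhibition above a cutoff equal to the mean of all tested compounds plus 3 SD, cut at about 15% in these data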;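 further: 0% = PAD4 with RCA probe and DMSO and 100% = probe without PAD4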
# GSTO1 inh = inhibitors of recombinant GSTO1, primary screen, counter-screen for RBBP9 inhibitor project, biochemical, fluorescence polarization; Glutathione S-transferase omega-1 (Homo sapiens), P78417; activity-based probe fluorescence polarization; inhibition, % at 5.96 µM; actives 1.1% (n = 300,000);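 active means inhibition above the campaign mean inhibition plus 3 SD, cut at about 35% in these data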;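 further: 0% = GSTO1-1 with DMSO and 100% = wells lacking GSTO1-1 enzyme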
# Fh CTSL1 inh = Fasciola hepatica cathepsin L1 inhibitors, primary screen, counter-screen for PFM18AAP inhibitor project, biochemical, QFRET, fluorogenic peptide substrate | recombinant F. hepatica cathepsin L1, Z-Leu-Arg-MCA fluorescence | inhibition, % at 5.96 µM | actives 0.49% (n = 300,000);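 active means inhibition above the mean of all tested compounds plus 3 SD, set per screening campaign, cut at about 17% in these data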;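 further: 0% = plate median of test compound wells and 100% = 1 µM Z-Phe-Ala-diazomethylketone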
# TDP2 inh conf = human TDP2 enzyme inhibitors, retest, confirmation, biochemical, epi absorbance, recombinant enzyme; shares compounds with TDP2 absorb; absorbance read-out; inhibition, % at 12.8 µM; actives 22% (n = 1,100); AID 743263, 2014; in the data active means inhibition above about 25%;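 further: 0% = vehicle with enzyme and 100% = no enzyme buffer only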
# Numbers without * were called inactive; . = not tested or not shown.
SMILES,TDP2 absorb,PRMT1 FP inh,PAD4 FP inh,GSTO1 inh,Fh CTSL1 inh,TDP2 inh conf
COC(=O)[C@]12C[C@H](CC(=O)N3CCOCC3)C(=O)N(Cc3ccco3)C1=C[C@H](C(C)(C)C)O[C@@H]2C,4.4,-3.5,.,.,.,.
CCN1CCN(CC(=O)Nc2ccc(C(C)=O)cc2)CC1,37.7*,4.4,0.6,-8.0,1.1,-2.9
COc1ccc(CCNCC(=O)Nc2ccc(C)c(S(=O)(=O)N(C)C)c2)cc1OC,32.2*,3.8,2.6,-4.6,-2.6,9.1
CC(=O)c1ccc(NC(=O)CNC2CCCCC2)cc1,26.3*,2.9,10.2,-1.4,1.5,2.1
CCc1ccc(CN(C)Cc2nc(-c3cccc(Cl)c3)no2)nc1,27.6*,-1.0,1.7,5.4,-2.5,4.0
CC(C)(C)n1nnnc1C(c1cccnc1)N1CCOCC1 (centres undefined),26.5*,-2.9,-0.4,5.1,-0.3,-3.7
C=CCC(CC=C)(NC(=O)c1ccccc1)c1ccccc1,-2.3,-3.1,-1.4,7.5,4.5,.
CC(=O)c1ccc(OCc2cc(C(=O)NC(C)Cc3ccccn3)no2)cc1 (centres undefined),30.0*,0.3,-2.7,-4.1,1.0,4.8
O=c1c2ccccc2n(Cc2ccco2)n1[C@@H](Cc1ccccc1)Cn1cc(-c2ccc(-c3ccccc3)cc2)nn1,-3.8,-0.8,.,.,.,.
Cc1ccc(-c2nc3ncccn3c2NC(=O)Nc2ccc(F)cc2)cc1,-0.3,-2.2,.,.,.,.
COC(=O)[C@]12C[C@H](CC(=O)NCc3ccc(C)o3)C(=O)N(CCc3ccc(OC)c(OC)c3)C1=C[C@H](C(C)C)O[C@@H]2C1CC1,3.3,1.3,.,.,.,.
CCCCOCCCNC(=O)C[C@H]1C[C@@]2(C(=O)OC)C(=C[C@H](C(C)C)O[C@@H]2C2CC2)N(Cc2cccc3ccccc23)C1=O,2.7,2.9,.,.,.,.
O=C(OCc1nnc(-c2ccccc2)o1)c1ccc([N+](=O)[O-])s1,31.7*,-0.3,11.6,.,.,37.4*
CCOC(=O)c1c(C)[nH]c(C(=O)CN2CC(C)OC(C)C2)c1C (centres undefined),28.9*,2.2,0.2,-2.9,6.3,1.4
O=S(=O)(CC1NCc2cc(F)ccc21)NCc1ccc(F)cc1 (centres undefined),-4.1,-2.8,.,.,.,.
COc1cc(N)c2ncccc2c1Br,76.2*,17.5,.,.,.,50.7*
NC(=O)C1CCCN(CC(O)COCc2ccc(Cl)cc2)C1 (centres undefined),28.4*,-3.4,3.1,4.4,0.4,2.0
COc1cc(CN2CCN(Cc3cccc(OC)c3OC)CC2)cc(OC)c1,25.8*,1.2,-0.8,-1.4,3.4,6.4
COc1ccc(CNC(=O)c2ccc(CS(=O)(=O)c3ccccc3C)o2)cc1,25.7*,0.6,-1.0,2.0,-4.8,4.8
COc1ccc(CNC(=S)Nc2ccc(OC)cc2)cc1,4.2,0.8,-1.8,4.2,-2.3,.
Cc1ccc(C(=O)OCc2nnc(-c3ccccc3)o2)s1,15.5,0.4,1.3,-5.7,-3.1,.
O=C(OCC#CCSc1nnc(-c2cccc3ccccc23)o1)c1ccc(SC(F)(F)F)cc1,-11.8,-1.2,.,.,.,.
CCN1CCN(CC(=O)Nc2cc3c(cc2C(C)=O)OCO3)CC1,26.1*,3.6,-1.4,-4.8,8.8,11.8
Oc1ccc(-c2cn3c(n2)SCC3)cc1,8.2,4.7,-0.6,8.8,-2.0,.
N#CC1C(=O)Nc2cccnc21 (centres undefined),65.6*,2.8,.,.,.,2.8
COc1cc(N)c2ncccc2c1SC,44.7*,4.3,.,.,.,3.0
CCCNC(=O)c1ccc2nc(-c3ccccc3)c(-c3ccccc3)nc2c1,-13.0,-0.8,-2.6,-4.6,7.1,.
COc1cccc(C2C3CN(C)CC=C3C(C#N)=C(N)C2(C#N)C#N)c1OC (centres undefined),5.5,0.9,5.8,11.4,2.9,.
O=C1CCC[C@H]2C[C@H](NCc3cccc(F)c3)CC[C@]23CCCN13,-3.0,1.3,.,.,.,.
COC(=O)C1=C(C)N(Cc2cccc(C(F)(F)F)c2)C(=NCC2CC2)NC1c1cccc(C(F)(F)F)c1 (centres undefined),-8.6,-5.1,.,.,.,.
